Source: ChEMBL document CHEMBL1141409, “Structures, biogenesis, and biological activities of pyrano[4,3-c]isochromen-4-one derivatives from the Fungus Phellinus igniarius” (J Nat Prod, 2007)
pIC50: −log10 of the molar value.

Key:
Liver microsomes = experiment: Antioxidant activity assessed as inhibition of rat liver microsomal lipid peroxidation; format: functional, Microsome
A549 = experiment: Cytotoxicity against human A549 cells; format: cell-based
[1] = biological target: T1, Tyrosine-protein phosphatase non-receptor type 1 (Homo sapiens, UniProt P18031); experiment: Inhibition of human PTP1B
T1 sequence (P18031 whole entry): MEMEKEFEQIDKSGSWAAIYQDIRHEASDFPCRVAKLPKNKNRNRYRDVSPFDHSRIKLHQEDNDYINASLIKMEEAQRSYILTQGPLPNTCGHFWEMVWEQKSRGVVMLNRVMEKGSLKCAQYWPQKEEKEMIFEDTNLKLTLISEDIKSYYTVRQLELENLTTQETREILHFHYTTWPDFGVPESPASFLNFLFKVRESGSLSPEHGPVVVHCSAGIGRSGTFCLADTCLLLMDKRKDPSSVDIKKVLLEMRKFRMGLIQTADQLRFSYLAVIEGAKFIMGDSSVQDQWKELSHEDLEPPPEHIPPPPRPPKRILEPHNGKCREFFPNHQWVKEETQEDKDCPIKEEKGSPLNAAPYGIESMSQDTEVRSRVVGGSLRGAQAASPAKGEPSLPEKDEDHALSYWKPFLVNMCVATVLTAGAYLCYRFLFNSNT
Method in brief: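 Recombinant GST-tagged human PTP1B, purified from bacterial pellets on a GST bead column. Substrate 3 mM p-NPP in HEPES buffer, pH 7.0. Compounds dissolved in DMSO, 10% DMSO final in all reactions. First screened at 10 µM for 10 min at 30 °C. Reaction started by adding enzyme and stopped with 1 M NaOH. End-point p-nitrophenol absorbance at 405 nm.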

[2] = Cytotoxicity against human […] cells; format: cell-based
[3] = Cytotoxicity against human Bel7402 cells; format: cell-based; settings: Bel-7402
HCT-8 = experiment: Cytotoxicity against human HCT8 cells; format: cell-based

SMILES	pIC50 (Liver microsomes)	pIC50 [1]	IC50 (A549) [µg/mL]	IC50 [2] [µg/mL]	IC50 [3] [µg/mL]	IC50 (HCT-8) [µg/mL]	pIC50 (A549)	pIC50 [2]	pIC50 [3]	pIC50 (HCT-8)
CC[C@@]1(O)C(=O)OCc2c1cc1n(c2=O)Cc2cc3c(CN(C)C)c(O)ccc3nc2-1 [TOPOTECAN]	–	–	–	–	–	–	5.51	5.92	5.85	5.80
O=C(O)c1cc2oc(=O)c3cc(O)c(O)cc3c2c(=O)o1 [PHELLIGRIDIN J]	5.19	< 5.00	–	–	–	–	5.38	5.14	5.04	5.08
O=c1oc2cc(-c3c(-c4ccc(O)c(O)c4)oc4cc(/C=C/c5ccc(O)c(O)c5)oc(=O)c34)oc(=O)c2c2cc(O)c(O)cc12 [PHELLIGRIDIN H]	5.32	–	> 10	> 10	> 10	> 10	–	–	–	–

Further compounds by rising pIC50 (Liver microsomes), results first:

pIC50 (Liver microsomes)	pIC50 [1]	SMILES	IC50 (A549) [µg/mL]	IC50 [2] [µg/mL]	IC50 [3] [µg/mL]	IC50 (HCT-8) [µg/mL]	pIC50 (A549)	pIC50 [2]	pIC50 [3]	pIC50 (HCT-8)
5.09	–	CC1=CC(=O)[C@H](c2c(O)cc(/C=C/c3ccc(O)c(O)c3)oc2=O)[C@@H](c2ccc(O)c(O)c2)O1 [DAVALLIALACTONE]	> 10	> 10	> 10	> 10	–	–	–	–
5.43	5.52	O=c1oc(/C=C/c2ccc(O)c(O)c2)cc(O)c1-c1cc(O)c(O)cc1/C=C/c1cc2oc(=O)c3cc(O)c(O)cc3c2c(=O)o1 [PHELLIGRIDIN I]	> 10	> 10	> 10	> 10	–	–	–	–
